Test results published in paper PMC2587418 (Journal of medicinal chemistry, 2008).
Read-outs that look alike come from different tables or passages of the source.

How the values were obtained:
[1] = format: in vivo, rat; details: pretreated with 3 (10 mg/kg i.v.)
Summary of the method: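 Adult male Sprague-Dawley rats (225–250 g) were pretreated by tail vein with a selective CB1 inverse agonist (10 mg/kg, i.v.) or its vehicle. After 15 min they received the test compound (30 μg/kg, i.v.) and were killed by cervical dislocation at 0.25, 0.5, 1, 2, 4 or 8 h, three rats per time point. Frontal cortex was weighed, homogenised in four volumes MeCN with 0.1% HCO2H, and quantified by LC-MS.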

human CB1 receptors = human CB1 receptors (Homo sapiens, UniProt P21554); assay: CB1 GTPγ35S potency assay; format: biochemical; details: ratio of CB2 Kb to CB1 Kb; fold
[2] = monkey; within 10-20 min after injection; cited from earlier work

Sequence of human CB1 receptors (P21554 whole entry): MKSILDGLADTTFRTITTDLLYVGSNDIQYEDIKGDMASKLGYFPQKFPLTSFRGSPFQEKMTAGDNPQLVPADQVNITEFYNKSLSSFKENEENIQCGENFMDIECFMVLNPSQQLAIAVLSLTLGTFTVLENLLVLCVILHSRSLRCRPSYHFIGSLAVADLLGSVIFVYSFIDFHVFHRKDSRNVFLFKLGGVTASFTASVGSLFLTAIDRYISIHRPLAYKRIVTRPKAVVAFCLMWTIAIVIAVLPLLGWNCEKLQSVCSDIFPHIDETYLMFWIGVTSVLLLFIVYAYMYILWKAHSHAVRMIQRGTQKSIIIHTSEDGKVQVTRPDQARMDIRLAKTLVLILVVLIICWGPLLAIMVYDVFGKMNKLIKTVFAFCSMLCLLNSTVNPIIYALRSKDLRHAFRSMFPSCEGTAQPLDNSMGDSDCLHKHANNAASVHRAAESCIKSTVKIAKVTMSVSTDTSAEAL

Structure (SMILES) | Ligand quantifiability in frontal cerebral cortex ([1]; at 4 h after injection) | CB1 versus CB2 selectivity (human CB1 receptors) | Ligand quantifiability in frontal cerebral cortex ([1]; at 2 h after injection) | Brain standardized uptake value [2]
COc1cccc([C@H]2C[C@@H](N[C@H](C)c3ccccc3)C(=O)N2c2ccc(C(F)(F)F)cc2)c1 [Ligand 8, (3R,5R)-5-(3-Methoxy-phenyl)-3-((R)-1-phenyl-ethylamino)-1-(4-trifluoromethyl-phenyl)-pyrrolidin-2-one] | not quantifiable |  |  | 
COc1cccc([C@H]2C[C@@H](N[C@H](C)c3ccc(F)cc3)C(=O)N2c2ccc(C(F)(F)F)cc2)c1 [Ligand 16, (3R,5R)-3-[(R)-1-(4-Fluoro-phenyl)-ethylamino]-5-(3-methoxy-phenyl)-1-(4-trifluoromethyl-phenyl)-pyrrolidin-2-one] |  | 2,160 |  | 
C[C@@H](N[C@@H]1C[C@H](c2cccc(OCF)c2)N(c2ccc(C(F)(F)F)cc2)C1=O)c1ccccc1 [Ligand 20, (3R,5R)-5-(3-Fluoromethoxy-phenyl)-3-((R)-1-phenyl-ethylamino)-1-(4-trifluoromethyl-phenyl)-pyrrolidin-2-one] | not quantifiable | 3,580 |  | 
C[C@@H](N[C@@H]1C[C@H](c2cccc(OCCF)c2)N(c2ccc(C(F)(F)F)cc2)C1=O)c1ccccc1 [Ligand 22, (3R,5R)-5-[3-(2-Fluoro-ethoxy)-phenyl]-3-((R)-1-phenyl-ethylamino)-1-(4-trifluoromethyl-phenyl)-pyrrolidin-2-one] |  | >19,500 | could not be quantified | 
C[C@@H](N[C@@H]1C[C@H](c2cccc(O[11CH3])c2)N(c2ccc(C(F)(F)F)cc2)C1=O)c1ccccc1 [[^11C]8, [methyl-^11C](3R,5R)-5-(3-methoxy-phenyl)-3-((R)-1-phenyl-ethylamino)-1-(4-trifluoromethyl-phenyl)-pyrrolidin-2-one] |  |  |  | ~600 % SUV
